Data published in ChEMBL document CHEMBL4513216, “Probing the Open Global Health Chemical Diversity Library for Multistage-Active Starting Points for Next-Generation Antimalarials” (ACS Infect Dis, 2020).

Test: Toxicity liver stage against HepG2, at 10uM
Format: cell-based
Design: test concentration 10 uM, cell line HepG2-A16-CD81EGFP
Details: human, HepG2-A16-CD81EGFP cells; read-out: INHIBITION
In short: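 Uninfected HepG2-A16-CD81EGFP cells, 3 × 10^3 per well, 1536-well, plated on prespotted compound at 10 μM final, parasite-free screening media added to match infected plates; puromycin 10 μM positive, DMSO 0.5% negative; run in parallel with 48 h PbLuc assay at 37 °C, 5% CO2; viability by CellTiter-Glo luminescence, normalized to controls.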

SMILES	cytotoxicity at 10 µM
Cc1ccc(CN2CC[C@@H](NC(=O)c3cccnc3)[C@H](O)C2)o1	2.52%
CS(=O)(=O)NCC(=O)N[C@H]1CN(c2cnccn2)C[C@@H]1C1CC1	-7.24%
CCCc1cc(C(=O)NC(COC)c2ccnn2C)no1 (stereo unspecified)	-6.14%
CN(C)CC1(O)CCN(C(=O)c2cnc(-c3cccnc3)nc2)C1 (stereo unspecified)	5.75%
CCc1cc(N2CCN3CCCCC3C2)n2nccc2n1 (stereo unspecified)	-1.12%
CCc1nc2ccccc2n1C(CC)C(=O)N(C)Cc1noc(C)n1 (stereo unspecified)	2.23%
CN(Cc1ccon1)C1CCN(c2cccc(-c3cscn3)c2)CC1	-3.96%
Cc1nc(CNCc2cccc(OC34CCCN(CC3)C4)c2)n[nH]1 (stereo unspecified)	-3.69%
O=c1cc(-c2cccnc2)nc(-c2ccc(CN3CC[C@H](O)C3)cc2)[nH]1	3.98%
CCNC(=O)[C@@H]1C[C@H](N)CN1C(=O)CCc1ccc(C)c(C)c1	3.45%
COc1ccc(CN(CC2CCCO2)C(=O)CN2CCCCC2=O)cc1 (stereo unspecified)	-0.645%
COc1cccc(-c2nc3c([nH]2)CC(C)(C)CNC3=O)c1OC	-5.82%
COc1ccc(Cl)cc1C(C(=O)O)N1CCSCC1 (stereo unspecified)	-10.8%
COc1ccc(CN2CCN(CC3CC3)[C@@H]3CS(=O)(=O)C[C@@H]32)cc1O	-0.931%
O=S(=O)(NCc1ccccc1)N1CCN(c2ncccn2)CC1	4.7%
CCCc1nnc(N2CCC(C3CCN(C)CC3)CC2)o1	-11.7%
CN(CCNC(=O)c1cccnc1)S(C)(=O)=O	-0.102%
Cc1cc(F)ccc1OC1(C(=O)O)CCN(Cc2cccnc2)CC1	1.87%
Cc1ncsc1CCN(C)C(=O)CN1CCCCCC1=O	-7.67%

SMILES	cytotoxicity at 10 µM
COc1ccc(OC2CCN(C(=O)c3cnc(C)s3)CC2)cc1	-18%
CCC(CO)(CO)NC(=O)C1CCC(=O)N(CCc2ccccc2)C1 (stereo unspecified)	-2.78%
Cc1ccc(-c2ccnc(N3CCC4(CC3)CNC(=O)O4)n2)c(C)n1	-6.93%
N#Cc1nccnc1N1CCN(CCOCc2ccccc2)CC1	-18.4%
Cc1nc(C)c(Cn2ccnc2-c2cc(CN(C)C)cs2)s1	1.99%
CN(C)[C@H]1CN(C(=O)CCc2cccc(F)c2)C[C@@H]1C1CC1	-1.1%
Cc1cc(C)nc(NC2CCCN(CCCc3ccccc3)C2)n1 (stereo unspecified)	2.49%
Cc1ccc2[nH]nc(C(=O)NCC3CCN(Cc4c[nH]cn4)C3)c2c1 (stereo unspecified)	-15.1%
CS(=O)(=O)N1CCCC(C(=O)Nc2cnn(Cc3ccc(F)cc3)c2)C1 (stereo unspecified)	-3.64%
CCOCCCNC(=O)Cc1cccs1	-10.2%
CCc1nccn1-c1cncc(C2CCCN2Cc2ccc(F)cc2)n1 (stereo unspecified)	-1.44%
NC(=O)C1CN(C(=O)Nc2ccccc2OCC(F)(F)F)CCO1 (stereo unspecified)	-7.75%
Cn1cnc(S(=O)(=O)NCCN2CCCCCC2)c1Cl	-17.2%
CC(C)c1nc(C2CCCN(C(=O)CCn3cncn3)C2)no1 (stereo unspecified)	-21.1%
c1ccc(-c2nc(CN3CCCC3Cn3cncn3)co2)cc1 (stereo unspecified)	-1.99%
Cc1cc(C)n(CC2CCCCN2CC(=O)NC2CCOCC2)n1 (stereo unspecified)	-9.01%
CC(C)c1nc(CN2CCCC(Cn3cncn3)C2)cs1 (stereo unspecified)	-12.9%
Cc1cc(NC(=O)NCc2cccnc2OC(C)C)no1	-11.5%
COc1c(C2CCCN2C(=O)c2csc(C(C)C)n2)c(C)nn1C (stereo unspecified)	-8.26%

SMILES	cytotoxicity at 10 µM
CC(C)c1n[nH]c(C2CN(C(=O)C3=COCC3)CCO2)n1 (stereo unspecified)	-7.99%
c1ccc(Cc2noc(CNC3CCc4ncnn4C3)n2)cc1 (stereo unspecified)	-5.99%
Cc1nnc2n1CCN(C(C(=O)NC1CC1)c1ccccc1)C2 (stereo unspecified)	-2.94%
Cc1cc(C2CCCN2C(=O)c2cc3c(s2)CCC3)on1 (stereo unspecified)	-13.4%
Cc1cc(C(C)NC(=O)N2CCC(n3cncn3)CC2)c(C)s1 (stereo unspecified)	-15.9%
CCc1nc(CN2CCCN(C(=O)C(C)n3ccnc3)CC2)cs1 (stereo unspecified)	-13.8%
CCc1nc(CN(C)C2CCN(CCc3ccccn3)C2)no1 (stereo unspecified)	-0.168%
CC(Cc1c(F)cccc1F)NC(=O)Nc1cnn(CC(N)=O)c1 (stereo unspecified)	-2.96%
Cc1csc(N2CCN(C(=O)CCC(=O)c3ccc(C)s3)CC2)n1	-3.09%
Cc1cc(C)n(CC2CCCN2Cc2c(C)noc2C)n1 (stereo unspecified)	-4.08%
CCc1nc(C2CCCN2C(=O)CCn2cncn2)no1 (stereo unspecified)	-5.63%
CNC(=O)[C@@H](c1ccccc1)N1CCC[C@H]1C(=O)NC1CCCCC1	2.35%
Cc1nc(O)cc(C2CCN(Cc3ccc(F)c(F)c3)C2)n1 (stereo unspecified)	-11.3%
Cc1occc1C(=O)N1CCC2(CC1)CC(OCc1ccccn1)CO2 (stereo unspecified)	-71.7%
CCO[C@@H]1CO[C@@]2(CCCN(S(=O)(=O)c3cccnc3)C2)C1	-0.156%
O=C(NC1CC1)N1CCC2(CC1)C(=O)NCCN2Cc1ccccc1	-0.685%
COc1cc(CNCCc2nc(C)cs2)cc2c1OCCO2	-2.4%
Cc1nc(CN2CC[C@@H]3O[C@@H](C(=O)N4CCOCC4)C[C@@H]32)cs1	2.08%
